Results as given in ChEMBL document CHEMBL3425497, “Discovery of (R)-1-(3-((2-chloro-4-(((2-hydroxy-2-(8-hydroxy-2-oxo-1,2-dihydroquinolin-5-yl)ethyl)amino)methyl)-5-methoxyphenyl)amino)-3-oxopropyl)piperidin-4-yl [1,1'-biphenyl]-2-ylcarbamate (TD-5959, GSK961081, batefenterol): first-in-class dual pharmacology multivalent muscarinic antagonist and …” (J Med Chem, 2015).
Activity calls are given as the source filed them. The calls are words filed in the database; no cut-off is given here.

Tests used:
[1] = molecular target: Beta-2 adrenergic receptor (Homo sapiens, UniProt P07550); experiment: Agonist activity at human beta2 adrenergic receptor expressed in HEK293 cells assessed as cAMP accumulation using [125I]cAMP by scintillation counting; format: functional, cell-based
[2] = molecular target: Muscarinic acetylcholine receptor M3 (Homo sapiens, UniProt P20309); experiment: Displacement of [3H]NMS from human muscarinic M3 receptor expressing CHO-K1 cells incubated for 60 mins or 6 hrs by liquid scintillation counting; format: cell-based
Cavia porcellus [3] = experiment: Bronchoprotection in male Duncan Hartley guinea pig bronchoconstriction einthoven model assessed as inhibition of methacholine-induced bronchoconstriction at 100 microg/ml, inhalation after 1.5 hrs by in vivo muscarinic acetylcholine receptor antagonist activity assay; format: functional
Cavia porcellus [4] = experiment: Bronchoprotection in male Duncan Hartley guinea pig bronchoconstriction einthoven model assessed as inhibition of methacholine-induced bronchoconstriction at 100 microg/ml, inhalation after 24 hrs by in vivo muscarinic acetylcholine receptor antagonist activity assay; format: functional; design: scale not given: the % may be the effect or the level left
How it was run: (§1)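 Einthoven bronchoprotection in guinea pigs, read as % bronchoprotection 24 h after inhaled dosing. The TFA salt was used in the initial experiments. For one compound, the edisylate salt was compared with the TFA form. Group sizes were n = 3–8.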

Cavia porcellus [5] = experiment: Bronchoprotection in male Duncan Hartley guinea pig bronchoconstriction einthoven model assessed as inhibition of methacholine-induced bronchoconstriction at 100 microg/ml, inhalation after 24 hrs by in vivo muscarinic antagonist and beta2 agonist activity assay; format: functional; how it was run: as §1
Cavia porcellus [6] = experiment: Bronchoprotection in male Duncan Hartley guinea pig bronchoconstriction einthoven model assessed as inhibition of methacholine-induced bronchoconstriction at 100 microg/ml, inhalation after 1.5 hrs by in vivo beta2 adrenergic receptor agonist activity assay; format: functional; design: scale not given: the % may be the effect or the level left
Cavia porcellus [7] = experiment: Bronchoprotection in male Duncan Hartley guinea pig bronchoconstriction einthoven model assessed as inhibition of methacholine-induced bronchoconstriction at 100 microg/ml, inhalation after 24 hrs by in vivo beta2 adrenergic receptor agonist activity assay; format: functional; design: scale not given: the % may be the effect or the level left; how it was run: as §1
Cavia porcellus [8] = experiment: Bronchoprotection in male Duncan Hartley guinea pig bronchoconstriction einthoven model assessed as inhibition of methacholine-induced bronchoconstriction at 100 microg/ml, inhalation after 1.5 hrs by in vivo muscarinic antagonist and beta2 agonist activity assay; format: functional
Cavia porcellus [9] = species on record: Cavia porcellus; experiment: Antisialagogue activity in guinea pig assessed as inhibition of pilocarpine-induced sialagogue response at 100 ug/ml, inhalation after 1.5 hrs; format: functional
How it was run: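 Guinea pigs were pretreated with test compound by inhalation. At 1.5 h post-dose they were challenged with pilocarpine. The sialagogue (salivation) response was recorded as % inhibition.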

Cavia porcellus [10] = experiment: Bronchoprotection in male Duncan Hartley guinea pig bronchoconstriction einthoven model assessed as inhibition of methacholine-induced bronchoconstriction at 10 microg/ml, inhalation after 24 hrs by in vivo muscarinic antagonist and beta2 agonist activity assay; format: functional, organism-based
How it was run: (§2)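 Guinea pig Einthoven bronchoprotection model after test compound dosing (TFA salt in initial experiments). % bronchoprotection was scored separately as MA, BA and combined MABA activity, at 1.5 h or 24 h postdose; n = 3–8 animals per group.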

Cavia porcellus [11] = experiment: Bronchoprotection in male Duncan Hartley guinea pig bronchoconstriction einthoven model assessed as inhibition of methacholine-induced bronchoconstriction at 10 microg/ml, inhalation after 1.5 hrs by in vivo muscarinic antagonist and beta2 agonist activity assay; format: functional, organism-based; how it was run: as §2
Cavia porcellus [12] = experiment: Bronchoprotection in male Duncan Hartley guinea pig bronchoconstriction einthoven model assessed as inhibition of methacholine-induced bronchoconstriction at 10 microg/ml, inhalation after 1.5 hrs by in vivo muscarinic acetylcholine receptor antagonist activity assay; format: functional; design: scale not given: the % may be the effect or the level left; how it was run: as §2
Cavia porcellus [13] = experiment: Bronchoprotection in male Duncan Hartley guinea pig bronchoconstriction einthoven model assessed as inhibition of methacholine-induced bronchoconstriction at 10 microg/ml, inhalation after 24 hrs by in vivo beta2 adrenergic receptor agonist activity assay; format: functional, organism-based; how it was run: as §2
Cavia porcellus [14] = experiment: Bronchoprotection in male Duncan Hartley guinea pig bronchoconstriction einthoven model assessed as inhibition of methacholine-induced bronchoconstriction at 10 microg/ml, inhalation after 24 hrs by in vivo muscarinic acetylcholine receptor antagonist activity assay; format: functional; design: scale not given: the % may be the effect or the level left; how it was run: as §2
Cavia porcellus [15] = experiment: Bronchoprotection in male Duncan Hartley guinea pig bronchoconstriction einthoven model assessed as inhibition of methacholine-induced bronchoconstriction at 10 microg/ml, inhalation after 1.5 hrs by in vivo beta2 adrenergic receptor agonist activity assay; format: functional, organism-based; how it was run: as §2
Cavia porcellus [16] = species on record: Cavia porcellus; experiment: Antisialagogue activity in guinea pig assessed as inhibition of pilocarpine-induced sialagogue response at 10 ug/ml, inhalation after 1.5 hrs; format: functional

Sequence of Muscarinic acetylcholine receptor M3 (P20309 whole entry): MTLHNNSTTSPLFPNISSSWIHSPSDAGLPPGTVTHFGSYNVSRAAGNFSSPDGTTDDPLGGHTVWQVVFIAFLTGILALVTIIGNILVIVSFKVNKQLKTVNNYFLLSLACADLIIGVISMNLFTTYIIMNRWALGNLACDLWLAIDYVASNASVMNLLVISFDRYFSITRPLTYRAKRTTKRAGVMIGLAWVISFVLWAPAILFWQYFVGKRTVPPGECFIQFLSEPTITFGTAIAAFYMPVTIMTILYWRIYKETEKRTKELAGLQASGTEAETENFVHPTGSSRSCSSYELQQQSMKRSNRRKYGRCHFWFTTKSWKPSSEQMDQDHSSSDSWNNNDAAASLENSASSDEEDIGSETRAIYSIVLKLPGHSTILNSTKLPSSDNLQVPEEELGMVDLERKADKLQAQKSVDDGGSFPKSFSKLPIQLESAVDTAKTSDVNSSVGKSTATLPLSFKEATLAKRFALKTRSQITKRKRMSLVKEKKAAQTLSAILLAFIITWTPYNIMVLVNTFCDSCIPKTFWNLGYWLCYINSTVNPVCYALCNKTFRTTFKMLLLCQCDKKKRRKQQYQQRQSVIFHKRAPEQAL
Sequence of Beta-2 adrenergic receptor (P07550 whole entry): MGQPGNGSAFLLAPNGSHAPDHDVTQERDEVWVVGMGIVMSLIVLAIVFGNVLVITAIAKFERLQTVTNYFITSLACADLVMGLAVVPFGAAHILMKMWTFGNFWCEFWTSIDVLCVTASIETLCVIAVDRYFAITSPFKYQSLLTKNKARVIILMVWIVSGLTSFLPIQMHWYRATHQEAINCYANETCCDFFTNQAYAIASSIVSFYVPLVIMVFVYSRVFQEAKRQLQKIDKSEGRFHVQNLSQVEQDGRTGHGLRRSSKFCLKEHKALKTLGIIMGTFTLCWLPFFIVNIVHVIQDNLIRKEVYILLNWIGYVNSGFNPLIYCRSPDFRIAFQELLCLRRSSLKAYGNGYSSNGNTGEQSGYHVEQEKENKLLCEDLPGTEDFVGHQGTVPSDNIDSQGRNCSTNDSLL

CN(CCN1CCC(OC(=O)Nc2ccccc2-c2ccccc2)CC1)C(=O)c1ccc(CNC[C@H](O)c2ccc(O)c3[nH]c(=O)ccc23)cc1
EC50 [1]: 0.251 nM | Ki [2]: 0.794 nM

NC(=O)C(c1ccccc1)(c1ccccc1)[C@@H]1CCN(CCc2ccc3c(c2)CCO3)C1 [DARIFENACIN]
Activity (Cavia porcellus [3]): inactive | Activity (Cavia porcellus [4]): 72% | Activity (Cavia porcellus [5]): inactive | Activity (Cavia porcellus [6]): 74% | Activity (Cavia porcellus [7]): 43% | Activity (Cavia porcellus [8]): inactive

COc1cc(C(=O)NCCN2CCC(OC(=O)Nc3ccccc3-c3ccccc3)CC2)ccc1CNC[C@H](O)c1ccc(O)c2[nH]c(=O)ccc12
EC50 [1]: 1.58 nM | Ki [2]: 6.31 nM

O=C(CCN1CCC(OC(=O)Nc2ccccc2-c2ccccc2)CC1)Nc1ccc(CNC[C@H](O)c2ccc(O)c3[nH]c(=O)ccc23)c(Cl)c1
EC50 [1]: 0.501 nM | Ki [2]: 0.2 nM

COc1cc(NC(=O)CCN2CCC(OC(=O)Nc3ccccc3-c3ccccc3)CC2)ccc1CNC[C@H](O)c1ccc(O)c2[nH]c(=O)ccc12
Activity (Cavia porcellus [3]): 94% | inhibition (INH) (Cavia porcellus [9]): -3% | Activity (Cavia porcellus [4]): 81% | Activity (Cavia porcellus [6]): 70% | EC50 [1]: 0.251 nM | Activity (Cavia porcellus [7]): 72% | Ki [2]: 0.158 nM

O=C(Nc1ccccc1-c1ccccc1)OC1CCN(CCNC(=O)c2ccc(CNC[C@H](O)c3ccc(O)c4[nH]c(=O)ccc34)cc2)CC1
Activity (Cavia porcellus [4]): 74% | EC50 [1]: 0.501 nM | Activity (Cavia porcellus [7]): 20% | Ki [2]: 0.631 nM

Cc1cc(CNC[C@H](O)c2ccc(O)c3[nH]c(=O)ccc23)ccc1N(C)C(=O)CCN1CCC(OC(=O)Nc2ccccc2-c2ccccc2)CC1
EC50 [1]: 3.98 nM | Ki [2]: 0.2 nM

COc1ccc(CCNC[C@H](O)c2ccc(O)c3[nH]c(=O)ccc23)cc1NC(=O)CCN1CCC(OC(=O)Nc2ccccc2-c2ccccc2)CC1
EC50 [1]: 1.26 nM | Ki [2]: 7.94 nM

C[N+]1(C)[C@@H]2C[C@@H](OC(=O)C(O)(c3cccs3)c3cccs3)C[C@H]1[C@@H]1O[C@@H]12 [TIOTROPIUM]
Activity (Cavia porcellus [10]): inactive | Activity (Cavia porcellus [11]): inactive | Activity (Cavia porcellus [12]): 90% | Activity (Cavia porcellus [13]): inactive | Activity (Cavia porcellus [14]): 75% | Activity (Cavia porcellus [15]): inactive | inhibition (INH) (Cavia porcellus [16]): 99%

COc1cc(N(C)C(=O)CCN2CCC(OC(=O)Nc3ccccc3-c3ccccc3)CC2)ccc1CNC[C@H](O)c1ccc(O)c2[nH]c(=O)ccc12
EC50 [1]: 50.1 nM | Ki [2]: 0.631 nM

COc1ccc(NC(=O)CCN2CCC(OC(=O)Nc3ccccc3-c3ccccc3)CC2)cc1CCNC[C@H](O)c1ccc(O)c2[nH]c(=O)ccc12
EC50 [1]: 0.794 nM | Ki [2]: 2 nM

COc1c(CNC[C@H](O)c2ccc(O)c3[nH]c(=O)ccc23)ccc(NC(=O)CCN2CCC(OC(=O)Nc3ccccc3-c3ccccc3)CC2)c1Cl
EC50 [1]: 0.398 nM | Ki [2]: 0.631 nM

O=C(CCN1CCC(OC(=O)Nc2ccccc2-c2ccccc2)CC1)NCCCCCNC[C@H](O)c1ccc(O)c2[nH]c(=O)ccc12
EC50 [1]: 0.126 nM | Ki [2]: 0.1 nM

O=C(CCN1CCC(OC(=O)Nc2ccccc2-c2ccccc2)CC1)N[C@H]1CC[C@H](CNC[C@H](O)c2ccc(O)c3[nH]c(=O)ccc23)CC1
EC50 [1]: 0.158 nM | Ki [2]: 0.316 nM

Cc1cc(C(=O)NCCN2CCC(OC(=O)Nc3ccccc3-c3ccccc3)CC2)c(C)cc1CNC[C@H](O)c1ccc(O)c2[nH]c(=O)ccc12
EC50 [1]: 0.158 nM | Ki [2]: 3.16 nM

O=C(CCN1CCC(OC(=O)Nc2ccccc2-c2ccccc2)CC1)Nc1cccc(CCNC[C@H](O)c2ccc(O)c3[nH]c(=O)ccc23)c1
Activity (Cavia porcellus [3]): 77% | inhibition (INH) (Cavia porcellus [9]): 23% | Activity (Cavia porcellus [4]): 51% | Activity (Cavia porcellus [5]): 72% | Activity (Cavia porcellus [6]): 80% | EC50 [1]: 0.1 nM | Activity (Cavia porcellus [7]): 46% | Ki [2]: 1 nM | Activity (Cavia porcellus [8]): 93%

O=C(Nc1ccccc1-c1ccccc1)OC1CCN(CCCCCCCCCNC[C@H](O)c2ccc(O)c3[nH]c(=O)ccc23)CC1
Activity (Cavia porcellus [3]): 94% | Activity (Cavia porcellus [4]): 72% | Activity (Cavia porcellus [6]): 63% | Activity (Cavia porcellus [7]): 10%

Cc1cc(NC(=O)CCN2CCC(OC(=O)Nc3ccccc3-c3ccccc3)CC2)ccc1CNC[C@H](O)c1ccc(O)c2[nH]c(=O)ccc12
EC50 [1]: 0.2 nM | Ki [2]: 1.26 nM

O=C(CCN1CCC(OC(=O)Nc2ccccc2-c2ccccc2)CC1)Nc1ccc(CNC[C@H](O)c2ccc(O)c3[nH]c(=O)ccc23)cc1Cl
EC50 [1]: 0.251 nM | Activity (Cavia porcellus [7]): 25% | Ki [2]: 0.2 nM

COc1cc(NC(=O)CCN2CCC(OC(=O)Nc3ccccc3-c3ccccc3)CC2)c(C)cc1CNC[C@H](O)c1ccc(O)c2[nH]c(=O)ccc12
EC50 [1]: 0.316 nM | Ki [2]: 0.316 nM

COc1cc(CNC[C@H](O)c2ccc(O)c3[nH]c(=O)ccc23)ccc1NC(=O)CCN1CCC(OC(=O)Nc2ccccc2-c2ccccc2)CC1
Activity (Cavia porcellus [4]): 22% | EC50 [1]: 0.501 nM | Activity (Cavia porcellus [7]): 33% | Ki [2]: 1.58 nM

Cc1cc(CNC[C@H](O)c2ccc(O)c3[nH]c(=O)ccc23)ccc1NC(=O)CCN1CCC(OC(=O)Nc2ccccc2-c2ccccc2)CC1
Activity (Cavia porcellus [4]): 92% | Activity (Cavia porcellus [5]): 96% | EC50 [1]: 0.2 nM | Activity (Cavia porcellus [7]): 20% | Ki [2]: 0.0501 nM

COc1cc(N(C)C(=O)CCN2CCC(OC(=O)Nc3ccccc3-c3ccccc3)CC2)c(Cl)cc1CNC[C@H](O)c1ccc(O)c2[nH]c(=O)ccc12
EC50 [1]: 0.794 nM | Ki [2]: 0.316 nM

O=C(CCN1CCC(OC(=O)Nc2ccccc2-c2ccccc2)CC1)Nc1ccc(CNC[C@H](O)c2ccc(O)c3[nH]c(=O)ccc23)cc1
inhibition (INH) (Cavia porcellus [9]): 82% | Activity (Cavia porcellus [4]): 98% | Activity (Cavia porcellus [6]): 47% | EC50 [1]: 0.251 nM | Activity (Cavia porcellus [7]): -2% | Ki [2]: 0.0794 nM

COc1c(CNC[C@H](O)c2ccc(O)c3[nH]c(=O)ccc23)ccc(NC(=O)CCN2CCC(OC(=O)Nc3ccccc3-c3ccccc3)CC2)c1C
EC50 [1]: 0.251 nM | Ki [2]: 0.501 nM
